This is an account of results in ChEMBL document CHEMBL5532647, “Design, synthesis, ADME and biological evaluation of benzylpiperidine and benzylpiperazine derivatives as novel reversible monoacylglycerol lipase (MAGL) inhibitors” (Eur J Med Chem, 2024).

The structures appear in SMILES notation. ≈ marks a conversion by molar mass, not a printed value. Calls of active or inactive are those of the source. The calls are words filed in the database; no cut-off is given here.

Series [1] in a line: Permeability of the compound assessed as membrane retention rate by PAMPA method. It is filed as ADME. An outline of the steps: (§1)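 Donor solution made from 1 mM DMSO stock diluted in 25 mM phosphate buffer pH 7.4 to 500 μM final. Filter coated with 1% (w/v) phosphatidylcholine in dodecane. Acceptor was 1:1 v/v DMSO/phosphate buffer. Sandwich incubated 5 h at room temperature. Compound in donor and acceptor wells quantified by UV/LC-MS.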
On the technique in general: PAMPA measures passive passage across an artificial lipid membrane.

A short description of series [2]: Thermodynamic aqueous solubility of the compound by LC-MS/MS analysis. Conditions: read-out: Therm_solubility. The class given is physicochemical. An outline of the steps:
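Solid compound (1 mg) shaken overnight in 1 mL distilled water at room temperature. Suspension passed through a 0.45 μm nylon filter. Dissolved compound quantified in triplicate by UV/LC-MS or LC-MS/MS against a calibration curve of compound in methanol.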

A short description of series [3]: Metabolic stability in human liver microsome in presence of NADPH-regenerating system by UV/LC-MS analysis. The class given is ADME. Conditions: microsomes. An outline of the steps: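 Compound incubated 1 h at 37 °C with human liver microsomes (0.2 mg/mL) and an NADPH-regenerating system (NADPH 0.2 mM, NADP+ 1 mM, glucose-6-phosphate 4 mM, G6PDH 4 unit/mL, MgCl2 48 mM) in 25 mM phosphate buffer pH 7.4. Quenched with acetonitrile, then centrifuged. Parent and metabolites measured by UV/LC-MS. Percent unmetabolized obtained against reference solutions; three independent experiments.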

Series [4] in a line: Stability in human plasma measured after 24 hrs by UV/LC-MS analysis. The class given is ADME, cell-free. Conditions: read-out: Stability. In a few lines: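 Compound (2 mM) incubated at 37 °C in pooled human plasma (55.7 mg protein/mL) with HEPES 25 mM, NaCl 140 mM, pH 7.4. Samples taken at 0–24 h and precipitated with cold acetonitrile. After centrifugation, supernatant analysed by UV/LC-MS. Three independent experiments.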

In series [5] the target is T1, Lysophosphatidylserine lipase ABHD12 (Homo sapiens) (UniProt Q8N2K0).
T1 sequence (whole entry): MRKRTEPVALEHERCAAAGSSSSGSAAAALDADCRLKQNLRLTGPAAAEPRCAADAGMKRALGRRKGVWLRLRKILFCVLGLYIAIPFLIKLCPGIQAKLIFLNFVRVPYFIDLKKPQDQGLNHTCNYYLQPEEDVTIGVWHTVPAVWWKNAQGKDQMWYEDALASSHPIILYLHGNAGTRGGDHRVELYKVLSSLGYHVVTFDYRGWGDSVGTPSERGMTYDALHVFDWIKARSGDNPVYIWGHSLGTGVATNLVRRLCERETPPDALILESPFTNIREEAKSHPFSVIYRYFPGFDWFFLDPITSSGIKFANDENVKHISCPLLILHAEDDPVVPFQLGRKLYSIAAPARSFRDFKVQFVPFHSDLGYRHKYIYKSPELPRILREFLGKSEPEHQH
Nature of the series: Inhibition of human ABHD12 transfected in HEK293 cells at 10 uM preincubated with compound for 30 mins followed by 2-OG addition and measured after 5 mins by liquid scintillation spectroscopy. It is filed as cell-based. Conditions: time 35.0 min. In a few lines:
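Homogenates (40 μg) of HEK293 cells stably transfected with hABHD6 or hABHD12. Compound 10 μM preincubated 30 min at 37 °C, 500 rpm, in Tris/EDTA buffer with 0.1% fatty acid-free BSA, pH 7.6. Controls: WWL70 10 μM or THL 20 μM; DMSO vehicle. 2-OG 10 μM added for 5 min at 37 °C. Stopped with ice-cold CHCl3:MeOH; aqueous phase counted. No-enzyme blanks used; non-transfected HEK293 hydrolysis subtracted.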

Series [6] is described as follows: Apparent permeability of the compound by PAMPA method. The class given is ADME. In a few lines:
as §1

Series [7] in a line: Toxicity in Tenebrio molitor coleoptera assessed as lethal dose measured for 7 days. Conditions: time 7 day. In a few lines:
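Tenebrio molitor beetles used within three days of metamorphosis. Compound dissolved in DMSO, 1 μL injected into the hemocoel between pronotum and elytron. Range-finding on 1 insect starting at 200 mg/kg. Dose then given to five insects with survival monitored 7 days, repeated until LD50 found, and confirmed in ten insects.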

Take `O=C(c1cc(O)ccc1F)N1CCN(Cc2cccc(Sc3cc(C(F)(F)F)ccn3)c2)CC1`: the R% in series [1] is listed as 3.2%. The solubility thermodynamic in series [2] came to 5.47 µg/mL (≈ 11.1 µM). The Stability in series [3] came out at 98.51%. Besides, the remaining at 24 h in series [4] was above 99%. Moreover, the inhibition result in series [5] is “inactive”. Besides, the Papp (as a rule, the rate of passage across a membrane or cell layer, normalised by area and donor concentration) in series [6] was determined as 1.33 ×10⁻⁶ cm/s. For the same compound, the LD50 (commonly the dose expected to kill half of the subjects tested) at 168 h in series [7] is 300 mg/kg.
`O=C(c1cccc(O)c1)N1CCC(Cc2cccc(Sc3cc(C(F)(F)F)ccn3)c2)CC1`: the inhibition result in series [5] was “inactive”.
Take `O=C(c1cc(O)ccc1F)N1CCC(Cc2cccc(Sc3cc(C(F)(F)F)ccn3)c2)CC1`: in series [1], the R% is 17.3%. Also, in series [2], the solubility thermodynamic is 0.00321 µg/mL (≈ 0.00655 µM). In addition, the Stability in series [3] is reported as 96.76%. Besides, the remaining at 24 h in series [4] worked out at 74.1%. In addition, the inhibition entry in series [5] was “inactive”. Also, in series [6], the Papp is 3.3 ×10⁻⁶ cm/s. Besides, the 50% lethal dose (LD50) at 168 h in series [7] was 200 mg/kg.
In the case of `O=C(c1cccc(O)c1)N1CCC(Cc2ccc(F)c(Sc3cc(C(F)(F)F)ccn3)c2)CC1`, in series [5], the inhibition entry was “inactive”.
